Assay results taken from ChEMBL document CHEMBL1122990, “Cyclic melanotropins. 9. 7-D-Phenylalanine analogues of the active-site sequence” (J Med Chem, 1985).

Assays:
frog = assay: Potency in the frog (Rana pipiens) skin bioassay relative to alpha-MSH; format: functional
In short: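 In vitro Rana pipiens skin bioassay scoring melanosome dispersion as skin darkening. Solutions were made by serial dilution from a 10⁻⁴ M stock. Responses are the mean ± SE of 6 or more skins. Potency was calculated along the linear portion of the dose-response curve and standardized to α-MSH = 1.00.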

lizara = assay: Potency in the lizard (Anolis carolinensis) skin bioassay relative to alpha-MSH; format: functional
In short: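 In vitro Anolis carolinensis skin bioassay scoring melanosome dispersion as skin darkening. Solutions were made by serial dilution from a 10⁻⁴ M stock. Potency was calculated along the linear portion of the dose-response curve and standardized to α-MSH = 1.00.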

Structure (SMILES) | Potency (frog) | Potency (lizara)
CC(=O)N[C@H]1CSSC[C@@H](C(N)=O)NC(=O)[C@H](Cc2c[nH]c3ccccc23)NC(=O)[C@H](CCCN=C(N)N)NC(=O)[C@@H](Cc2ccccc2)NC(=O)[C@H](Cc2c[nH]cn2)NC(=O)[C@H](CCC(=O)O)NC1=O | 0.75 | 0.5
CC(=O)N[C@@H](CO)C(=O)N[C@@H](Cc1ccc(O)cc1)C(=O)N[C@@H](CO)C(=O)N[C@H]1CSSC[C@@H](C(=O)N[C@@H](CCCCN)C(=O)N2CCC[C@H]2C(=O)N[C@H](C(N)=O)C(C)C)NC(=O)[C@H](Cc2c[nH]c3ccccc23)NC(=O)[C@@H](CCCN=C(N)N)NC(=O)[C@H](Cc2ccccc2)NC(=O)[C@@H](Cc2c[nH]cn2)NC(=O)[C@H](CCC(=O)O)NC1=O | 10 | 2
CC(=O)N[C@H]1CSSC[C@@H](C(=O)N[C@@H](CCCCN)C(N)=O)NC(=O)[C@H](Cc2c[nH]c3ccccc23)NC(=O)[C@H](CCCN=C(N)N)NC(=O)[C@@H](Cc2ccccc2)NC(=O)[C@H](Cc2c[nH]cn2)NC(=O)[C@H](CCC(=O)O)NC1=O | 2.5 | 3
CC(=O)N[C@H]1CSSC[C@@H](C(=O)N[C@@H](CCCCN)C(N)=O)NC(=O)[C@H](Cc2c[nH]c3ccccc23)NC(=O)[C@H](CCCN=C(N)N)NC(=O)[C@H](Cc2ccccc2)NC(=O)[C@H](Cc2c[nH]cn2)NC(=O)[C@H](CCC(=O)O)NC1=O | 0.16 | 0.07
CC(=O)N[C@H]1CSSC[C@@H](C(N)=O)NC(=O)[C@H](Cc2c[nH]c3ccccc23)NC(=O)[C@H](CCCN=C(N)N)NC(=O)[C@H](Cc2ccccc2)NC(=O)[C@H](Cc2c[nH]cn2)NC(=O)[C@H](CCC(=O)O)NC1=O | 0.06 | 0.003
